Entries after “also recorded” stand apart in the source; their conditions may differ. Read-outs that look alike come from different tables or passages of the source.
Assays:
[1] = tested on: SR; experiment: NCI five-dose screen, leukemia; format: cell-based; details: Homo sapiens
In short: (§1)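 This was the NCI five-dose screen on the 60-cell-line human cancer panel, covering nine tumour types. It was given to compounds that met the single-dose criteria. GI50 is the concentration giving 50% growth inhibition, TGI the concentration giving 100% growth inhibition, and LC50 the concentration giving 50% lethality. MG-MID is the mean over all cell lines tested.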

[2] = tested on: HT29; experiment: NCI five-dose screen, colon cancer; format: cell-based; details: Homo sapiens, HT-29
In short: as §1

[3] = tested on: HCT-116; experiment: NCI five-dose screen, colon cancer; format: cell-based; details: Homo sapiens; for GI50: HCT-116
In short: as §1

[4] = tested on: 60 cancer cell lines; experiment: NCI single dose; format: cell-based, human; details: for GI% values, range over cell lines: 10 μM, range over the leukemia and colon cancer cell lines of Table 2; for inhibition at 10 µM: Homo sapiens, read-out: Mean percent growth inhibition (MPGI)
In short: (§2)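 This was the NCI primary screen: test compound at one concentration of 10 μM against the 60-cell-line human cancer panel, covering leukemia, NSCLC, melanoma, colon, CNS, ovarian, renal, prostate and breast lines. The read-out was percent growth inhibition for each cell line. Compounds meeting the threshold went on to the five-dose screen.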

[5] = tested on: MOLT-4; experiment: NCI five-dose screen, leukemia; format: cell-based; details: Homo sapiens
In short: as §1

[6] = tested on: panel of 60 cell lines; experiment: NCI five-dose screen, whole panel; format: cell-based; details: Homo sapiens; for CC50: read-out: Median LC50 (MG-MID)
In short: as §1

[7] = tested on: CCRF-CEM; experiment: NCI five-dose screen, leukemia; format: cell-based; details: Homo sapiens
In short: as §1

[8] = tested on: COLO 205; experiment: NCI five-dose screen, colon cancer; format: cell-based; details: Homo sapiens; for GI50: COLO 205; for CC50: COLO 205, read-out: LC50
In short: as §1

[9] = tested on: SW-620; experiment: NCI five-dose screen, colon cancer; format: cell-based; details: Homo sapiens; for GI50: SW-620
In short: as §1

[10] = Cytotoxicity in normal cells; format: cell-based, human; details: human, WI-38 normal fibroblasts
In short: (§3)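 Normal human WI-38 fibroblasts were exposed to a concentration series of test compound, with doxorubicin as positive control and three wells per concentration. IC50 came from dose–response curves averaged over two parallel experiments and is given as mean ± SEM versus untreated cells. Selectivity index = WI-38 IC50 / median GI50 from the NCI cancer panel.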

[11] = tested on: human normal fibroblasts (WI-38); experiment: Cytotoxicity in normal cells; format: cell-based; details: SI = WI-38 IC50/median GI50
In short: as §3

[12] = tested on: HCC-2998; experiment: NCI five-dose screen, colon cancer; format: cell-based; details: Homo sapiens; for GI50: HCC 2998; for CC50: HCC 2998, read-out: LC50
In short: as §1

[13] = tested on: K-562; experiment: NCI five-dose screen, leukemia; format: cell-based; details: Homo sapiens, K562
In short: as §1

[14] = tested on: p53; experiment: Gene expression by real time PCR in HepG2; format: cell-based; details: Homo sapiens, HepG2, 8 h, read-out: p53 expression, fold induction from untreated cells
In short: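 HepG2 cells treated with test compound; p53 transcript measured within a panel that also covered cdk1, caspase 3, topoII and txnrd1, and expressed relative to untreated cells. Values given as mean ± SEM of two independent experiments, with significance set at p < 0.05 versus untreated cells.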

[15] = tested on: HCT-15; experiment: NCI five-dose screen, colon cancer; format: cell-based; details: Homo sapiens; for GI50: HCT-15
In short: as §1

[16] = tested on: KM12; experiment: NCI five-dose screen, colon cancer; format: cell-based; details: Homo sapiens; for GI50: KM12
In short: as §1

[17] = tested on: RPMI-8226; experiment: NCI five-dose screen, leukemia; format: cell-based; details: Homo sapiens; for GI50: RPMI-8226
In short: as §1

[18] = tested on: HL-60 (TB); experiment: cells; details: Homo sapiens; for GI50: HL-60
[19] = tested on: SR; experiment: NCI single dose; format: cell-based; details: Homo sapiens, read-out: percent growth inhibition
In short: as §2

[20] = tested on: topoisomerase II (topoII); experiment: Gene expression by real time PCR in HepG2; format: cell-based; details: HepG2, approximate value in text
[21] = tested on: cleaved caspase-3; experiment: Active cleaved caspase 3 activity in HepG2 cells; format: cell-based; details: for effect on activity of cleaved active caspase 3: HepG2 (Fig. 5B)
[22] = tested on: p38 mitogen-activated protein kinase (MAPK); experiment: MAPK concentration in HepG2 cells, sandwich ELISA; format: cell-based; details: HepG2, IC50 concentrations, 8 hours, ELISA (Fig. 5C)
In short: (§4)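 HepG2 cells were treated with test compound, with doxorubicin as reference. Cellular p38 MAPK and Topo II protein concentrations were then measured with commercial sandwich ELISA kits. Each compound had three wells, and the experiment was run twice. Values are mean ± SEM, with significance tested against untreated cells.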

[23] = tested on: topoisomerase II (Topo II); experiment: Topo II concentration in HepG2 cells, sandwich ELISA; format: cell-based; details: HepG2, IC50 concentrations, 8 hours, ELISA (Fig. 5A)
In short: as §4

[24] = tested on: HT29; experiment: NCI single dose; format: cell-based; details: Homo sapiens, HT-29, read-out: percent growth inhibition
In short: as §2

[25] = tested on: cyclin-dependent kinase 1 (cdk1); experiment: Gene expression by real time PCR in HepG2; format: cell-based; details: HepG2, approximate value in text
[26] = tested on: K-562; experiment: NCI single dose; format: cell-based; details: Homo sapiens, K562, read-out: percent growth inhibition
In short: as §2

[27] = tested on: HCC-2998; experiment: NCI single dose; format: cell-based; details: Homo sapiens, HCC 2998, read-out: percent growth inhibition
In short: as §2

[28] = tested on: SW-620; experiment: NCI single dose; format: cell-based; details: Homo sapiens, SW-620, read-out: percent growth inhibition
In short: as §2

[29] = tested on: KM12; experiment: NCI single dose; format: cell-based; details: Homo sapiens, KM12, read-out: percent growth inhibition
In short: as §2

[30] = tested on: HCT-15; experiment: NCI single dose; format: cell-based; details: Homo sapiens, HCT-15, read-out: percent growth inhibition
In short: as §2

[31] = tested on: HCT-116; experiment: NCI single dose; format: cell-based; details: Homo sapiens, HCT-116, read-out: percent growth inhibition
In short: as §2

[32] = tested on: MOLT-4; experiment: NCI single dose; format: cell-based; details: Homo sapiens, MOLT-4, read-out: percent growth inhibition
In short: as §2

[33] = tested on: CCRF-CEM; experiment: NCI single dose; format: cell-based; details: Homo sapiens, read-out: percent growth inhibition
In short: as §2

COc1ccc(-c2ccc(-c3ccc(C(=N)N)nc3)s2)cc1.Cl [Compound 4a, 5-[5-(4-Methoxyphenyl)thiophen-2-yl]picolinamidine hydrochloride salt]
GI50 [1]: 340 nM
GI50 [2]: 880 nM
GI50 [3]: 1620 nM
GI% values, range over cell lines [4]: −7.17 to −86.03%
inhibition at 10 µM [4]: -28.8%
GI50 [5]: 1900 nM
GI50 ([6]; read-out: Median GI50 (MG-MID)): 1620 nM
CC50 [6]: 8120 nM
GI50 [7]: 1430 nM
GI50 [8]: 1890 nM
CC50 [8]: 8130 nM
GI50 [9]: 430 nM
CC50 ([9]; SW-620, read-out: LC50): 4980 nM
IC50 at 48 h [10]: 21100 ± 3100 nM
selectivity index (SI) [11]: 13.0
GI50 [12]: 1820 nM
CC50 [12]: 6380 nM
GI50 [13]: 1090 nM
fold induction at 0.1 µM [14]: 1.19 ± 0.43
GI50 [15]: 1270 nM
CC50 ([15]; HCT-15, read-out: LC50): 5710 nM
GI50 [16]: 1810 nM
CC50 ([16]; KM12, read-out: LC50): 6030 nM
GI50 [17]: 2130 nM
GI50 [18]: 1780 nM
inhibition at 10 µM [19]: 99.7%

COc1ccc(-c2ccc(-c3ccc(C(=N)N)nc3)s2)cc1Cl.Cl [Compound 4b, 5-[5-(3-Chloro-4-methoxyphenyl)thiophen-2-yl]picolinamidine hydrochloride salt]
magnitude of downregulation of topoII expression [20]: ~50%
GI50 [1]: 580 nM
GI50 [2]: 1350 nM
GI50 [3]: 1820 nM
GI% values, range over cell lines [4]: −7.17 to −86.03%
inhibition at 10 µM [4]: -19.9%
GI50 [5]: 1720 nM
GI50 ([6]; read-out: Median GI50 (MG-MID)): 1730 nM
CC50 [6]: 8310 nM
GI50 [7]: 1180 nM
effect on activity of cleaved active caspase 3 [21]: devoid of any effect
GI50 [8]: 1940 nM
effect on concentration of MAPK protein [22]: significant reduction
GI50 [9]: 1790 nM
IC50 at 48 h [10]: 23700 ± 2500 nM
selectivity index (SI) [11]: 13.7
GI50 [12]: 1860 nM
GI50 [13]: 900 nM
fold induction at 0.1 µM [14]: 1.03 ± 0.08
GI50 [15]: 1570 nM
GI50 [16]: 1810 nM
effect on concentration of Topo II protein [23]: significant reduction; also recorded: significantly downregulate
GI50 [17]: 2250 nM
inhibition at 10 µM [24]: 97.5%
GI50 [18]: 1660 nM
magnitude of downregulation of cdk1 expression [25]: ~50%

COc1cccc2c1C(=O)c1c(O)c3c(c(O)c1C2=O)C[C@@](O)(C(=O)CO)C[C@@H]3O[C@H]1C[C@H](N)[C@H](O)[C@H](C)O1 [Dox, Doxorubicin, reference compound]
IC50 at 48 h [10]: 2900 ± 800 nM
fold induction at 0.1 µM [14]: 3.14 ± 0.81
effect on concentration of Topo II protein [23]: significantly downregulate

COc1cc(-c2ccc(-c3ccc(C(=N)N)nc3)s2)cc(OC)c1OC.Cl [Compound 4c, 5-[5-(3,4,5-Trimethoxyphenyl)thiophen-2-yl]picolinamidine hydrochloride salt]
inhibition at 10 µM [26]: 94.4%
magnitude of downregulation of topoII expression [20]: ~70%
GI50 [1]: 2480 nM
GI50 [2]: 1370 nM
GI50 [3]: 1470 nM
CC50 ([3]; HCT-116, read-out: LC50): 5600 nM
GI% values, range over cell lines [4]: 50.93 to 99.05%
inhibition at 10 µM [4]: 52.6%
GI50 [5]: 2530 nM
GI50 ([6]; read-out: GI50, range over cell lines): 1370 to 2780 nM
GI50 ([6]; read-out: Median GI50 (MG-MID)): 2390 nM
CC50 [6]: 19500 nM
GI50 [7]: 2490 nM
effect on activity of cleaved active caspase 3 [21]: devoid of any effect
increase in cleaved caspase 3 enzyme activity ([21]; HepG2, did not achieve statistical significance (Fig. 5B)): ~60%
inhibition at 10 µM [27]: 87.9%
GI50 [8]: 1600 nM
CC50 [8]: 6660 nM
inhibition at 10 µM [28]: 70.8%
inhibition at 10 µM [29]: 50.9%
inhibition at 10 µM [30]: 78.6%
inhibition at 10 µM [31]: 99%
effect on concentration of MAPK protein [22]: significant reduction
GI50 [9]: 2090 nM
IC50 at 48 h [10]: 51300 ± 9000 nM
selectivity index (SI) [11]: 21.5
GI50 [12]: 2000 nM
CC50 [12]: 7610 nM
GI50 [13]: 1390 nM
fold induction at 0.1 µM [14]: 1.18 ± 0.1
GI50 [15]: 2180 nM
inhibition at 10 µM [32]: 76.2%
GI50 [16]: 2780 nM
effect on concentration of Topo II protein [23]: significant reduction; also recorded: significantly downregulate
GI50 [17]: 1670 nM
CC50 ([17]; RPMI-8226, read-out: LC50): 9400 nM
inhibition at 10 µM [33]: 89.1%
inhibition at 10 µM [24]: 85.8%
GI50 [18]: 1870 nM
CC50 ([18]; HL-60, read-out: LC50): 9440 nM
inhibition at 10 µM [19]: 93.7%
magnitude of downregulation of cdk1 expression [25]: ~70%

From article PMC9057764 (RSC Advances, 2020)
